{"source": "ChEMBL document CHEMBL1124617", "about": "“Approaches to isozyme-specific inhibitors. 16. A novel methyl-C5' covalent adduct of L-ethionine and beta,gamma-imido-ATP as a potent multisubstrate inhibitor of rat methionine adenosyltransferases” (J Med Chem, 1989)", "type_in_all_cases": "protein assay", "key": {"[1]": {"target": "T1, S-adenosylmethionine synthetase (MAT 1 and MAT 2) (Rattus norvegicus, UniProt P13444+P18298)", "test": "Compound was tested for inhibition constant with kidney form of M-2 variants of Rat methionine adenosyltransferase when Methionine was the variable substrate", "summary_of_the_method": "(§1)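 Rat M-2 (normal tissue) isozyme. With methionine as the variable substrate, MgATP was fixed at 2 mM. With MgATP as the variable substrate, methionine was fixed at 60 µM. The MgATP KM was 0.14 mM. Ki values come from kinetic analysis of inhibition against each substrate.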"}, "[2]": {"target": "T1, S-adenosylmethionine synthetase (MAT 1 and MAT 2)", "test": "Compound was tested for inhibition constant with kidney form of M-T variants of Rat methionine adenosyltransferase when ATP was the variable substrate"}, "[3]": {"target": "T1, S-adenosylmethionine synthetase (MAT 1 and MAT 2)", "test": "Compound was tested for inhibition constant with kidney form of M-T variants of Rat methionine adenosyltransferase when Methionine was the variable substrate"}, "[4]": {"target": "T1, S-adenosylmethionine synthetase (MAT 1 and MAT 2)", "test": "Compound was tested for inhibition constant with kidney form of M-2 variants of Rat methionine adenosyltransferase when ATP was the variable substrate", "summary_of_the_method": "as §1"}}}
{"smiles": "Nc1ncnc2c1ncn2[C@@H]1O[C@H]([C@H](CCSCCC(N)C(=O)O)OP(=O)(O)OP(=O)(O)NP(=O)(O)O)[C@@H](O)[C@H]1O", "note": "(some centres not stated)", "values": [{"measurement": "Ki", "setting": "[1]", "value": 5.4, "unit": "µM"}, {"measurement": "Ki", "setting": "[2]", "value": 0.41, "unit": "µM"}, {"measurement": "Ki", "setting": "[3]", "value": 2.7, "unit": "µM"}, {"measurement": "Ki", "setting": "[4]", "value": 0.27, "unit": "µM"}]}
{"smiles": "Nc1ncnc2c1ncn2[C@@H]1O[C@H]([C@@H](CCSCCC(N)C(=O)O)OP(=O)(O)OP(=O)(O)NP(=O)(O)O)[C@@H](O)[C@H]1O", "note": "(some centres not stated)", "values": [{"measurement": "Ki", "setting": "[1]", "value": 2.1, "unit": "µM"}, {"measurement": "Ki", "setting": "[2]", "value": 0.16, "unit": "µM"}, {"measurement": "Ki", "setting": "[3]", "value": 1.1, "unit": "µM"}, {"measurement": "Ki", "setting": "[4]", "value": 0.11, "unit": "µM"}]}
{"smiles": "Nc1ncnc2c1ncn2[C@@H]1O[C@H]([C@H](CSCCC(N)C(=O)O)OP(=O)(O)OP(=O)(O)NP(=O)(O)O)[C@@H](O)[C@H]1O", "note": "(some centres not stated)", "values": [{"measurement": "Ki", "setting": "[1]", "value": 0.65, "unit": "µM"}, {"measurement": "Ki", "setting": "[2]", "value": 0.21, "unit": "µM"}, {"measurement": "Ki", "setting": "[3]", "value": 0.67, "unit": "µM"}, {"measurement": "Ki", "setting": "[4]", "value": 0.13, "unit": "µM"}]}
